Test results published in PMC5795620 (Journal of medicinal chemistry, 2017).

Tests used:
[1] = Metabolic stability in swine plasma; format: in vitro ADME; conditions: 60 min incubation in swine plasma
[2] = Metabolic stability in swine brain homogenate; format: in vitro ADME; conditions: 10 μM, 0-60 min
[3] = nonhuman primate, systemic administration; cited from earlier work
[4] = Metabolic stability in mouse plasma; format: in vitro ADME; conditions: representative chromatogram (Figure S1)
EcoHIV-infected mice = assay: Radial arm water maze in EcoHIV-infected mice; format: in vivo, mouse; conditions: control for visual or motor function; 1 mg/kg, ip, qod
In short: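 Male C57BL/6J mice, 5 weeks old, randomized (n = 8/group) to drug or saline starting 1 day before ip EcoHIV (2 × 106 pg p24) or sham PBS inoculation. Dosing continued through 30-day infection and testing. From day 30 p.i., six-lane opaque-water RAWM with visual cues. After hidden-platform trials, latency to a visible platform measured in the same context.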

[5] = Overt toxicity observation in mice during 14 treatment; format: in vivo, mouse; conditions: 1 mg/kg, ip, qod over infection period and testing
EcoHIV = EcoHIV viral load in spleen and brain by qPCR; format: in vivo, mouse; conditions: EcoHIV-infected mice, 1 mg/kg, ip, qod

In the case of `CC(C)OC(=O)[C@H](CCC(=O)C=[N+]=[N-])NC(=O)OCOC(=O)C(C)(C)C` [Compound 13a, Isopropyl 6-Diazo-5-oxo-2-((((pivaloyloxy)methoxy)-carbonyl)amino)hexanoate], the “Stability in swine plasma (in words)” value [1] is reported as “labile”.

For `CC(C)OC(=O)[C@H](CCC(=O)C=[N+]=[N-])NC(=O)OC(OC(=O)C(C)(C)C)C(C)C` (mixture of isomers) [Compound 13c, Isopropyl 6-Diazo-2-(((2-methyl-1-(pivaloyloxy)propoxy)-carbonyl)amino)-5-oxohexanoate], the “Metabolic lability in swine brain homogenate (in words)” value (shortened to “Metabolic lability”) [2] was “readily biotransformed”.

For `CC(C)OC(=O)[C@H](CCC(=O)C=[N+]=[N-])NC(=O)O[C@H](C)OC(=O)C(C)(C)C` [Compound 13b, Isopropyl 6-Diazo-5-oxo-2-(((1-(pivaloyloxy)ethoxy)-carbonyl)amino)hexanoate], the “Enhancement in the CSF-to-plasma ratio of 14 exposure relative to equimolar 14” value [3] is listed as “about 10 fold” and the “Metabolic lability” value [2] is listed as “moderately labile”.

In the case of `CC(C)OC(=O)[C@H](CCC(=O)C=[N+]=[N-])NC(=O)OC(C)(C)OC(=O)C(C)(C)C` [Compound 13e, Isopropyl 6-Diazo-5-oxo-2-((((2-(pivaloyloxy)propan-2-yl)-oxy)carbonyl)amino)hexanoate], the “Metabolic lability” value [2] is reported as “mostly stable”.

With `CC(C)OC(=O)[C@H](CCC(=O)C=[N+]=[N-])NC(=O)OC(OC(=O)C(C)(C)C)c1ccccc1` (some centres unmarked) [Compound 13d, Isopropyl 6-Diazo-5-oxo-2-(((phenyl(pivaloyloxy)methoxy)-carbonyl)amino)hexanoate] the “Metabolic lability” value [2] was “readily biotransformed” and the “Time to complete conversion to 14 in mouse plasma” value [4] was at most 10 min.

With `[N-]=[N+]=CC(=O)CC[C@H](N)C(=O)O` [Compound 14, 6-diazo-5-oxo-L-norleucine] the “RAWM escape latency to a visible platform” value (EcoHIV-infected mice) was “no effect”, the “Overt signs of toxicity (diarrhea, weight loss)” value [5] was “no mice exhibited overt signs of toxicity” and the “EcoHIV viral load in the brain” value (EcoHIV) was “no effect”. For the same compound, the “EcoHIV viral load in the spleen (DNA copies)” value (EcoHIV; p = 0.022) was “slight increase”.
